Bioassay records from PubChem.
HSF1 activator – increases HSF-1 driven luciferase reporter signal | hit rate 1.7% among 300,000 | NIH3T3-HGL HSF-1 luciferase reporter, MG132, 8 h; 100% = twice DMSO control signal | AID 504408 | activation, % at 9 µM;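 active = mean replicate activation of at least 50% with a set share of replicates each reaching 50%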
Lmaj promast – reduces viability of Leishmania major promastigotes; hit rate 9% among 200,000; AID 1063; resazurin fluorescence viability; inhibition, % at 10 µM; in the data active = inhibition above about 50%;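 note: promastigotes grown with compound for 44 hours at 28 °C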
T cruzi inh – blocks replication of Trypanosoma cruzi; T. cruzi beta-gal in NIH3T3, luminescence, 90 h; inhibition, % (test concentration not listed); hit rate 1.4% among 300,000; AID 1885;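 active = mean inhibition across valid replicates above about 55%, limit read from the data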;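 note: signal also drops with host cell toxicity which is not excluded here; higher percent means less beta-gal luminescence so fewer parasites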
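System: mouse NIH/3T3 fibroblasts infected with β-gal-expressing T. cruzi Tulahuen C4 / Input: NIH/3T3 cells, 5,000 per well / Buffer or medium: Low-serum DMEM with 2% FBS / Probe or stimulus: 5000 reporter trypomastigotes per well / Schedule: ≥90 h infection period, 3 h prior cell attachment / Measured by: GalScreen luminescence, 60 min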
Hsp70 act – switches on Hsp70 transcription | HeLa Hsp70 promoter luciferase reporter, luminescence; scaled: vehicle 0, proteasome-inhibitor control 100% | activation, % at 10 µM | hit rate 0.04% among 200,000 | AID 1203;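 active = activation above the mean across all tested compounds plus 3 SD, cutoff set per campaign, cut at about 5.5% in these data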
HSF1 inhib – HSF1 inhibition; hit rate 0.77% among 300,000; activity change, negative = inhibition, % at 7.5 µM (by protocol); NIH3T3-HGL HSE-luciferase, MG132-induced, luminescence 8 h; stronger effect = lower value;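 active = more than half of replicate wells show activity change below -50%, luminescence cut by over half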;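 note: luciferase reports HSF-1 transcriptional activity via heat shock element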
A number is an active result; - = inactive; ? = inconclusive; . = not tested or not shown. Many of the other results were omitted from the sample, so hits are more common in it than they were.

SMILES	HSF1 activator	Lmaj promast	T cruzi inh	Hsp70 act	HSF1 inhib
O=C(Nc1ccc(-c2csc(Nc3cccc(C(F)(F)F)c3)n2)cc1)c1ccccc1	-	.	79	.	-
Cc1cc(NC(=O)c2ccccc2-c2ccccc2)ccc1Br	-	80	-	-	-
CC(C)Cn1cc(Cl)c(=O)n(CC(C)C)c1=O	-	-	-	-	-
CC1CN(S(=O)(=O)c2cc(C(=O)NCCC3=CCCCC3)ccc2Cl)CC(C)O1 (stereo not given)	-	.	-	.	-
Oc1ccc(/C=C/c2ccnc3ccccc23)cc1	69.1	-	-	-	-
COc1ccccc1C(=O)OCc1ccc2sc(C)nc2c1	-	-	-	-	-
NC(=S)NN=C(Cc1ccccc1)Cc1ccccc1	-	-	60	-	-
O=C(Nc1ccc(N2CCOCC2)cc1)c1ccc([N+](=O)[O-])o1	146	.	-	.	-
O=C1CC(N(CCc2ccccc2)C(=S)Nc2ccccc2)C(=O)N1c1ccccc1 (stereo not given)	-	-	-	-	-
O=C(NCCCn1ccnc1)c1cccc(S(=O)(=O)NCc2ccccc2)c1	-	-	-	-	-
CC(C)(C)NC(=S)Nc1ccc(Nc2ccccc2)cc1	-	61.4	-	-	-
CCc1cc(C(=O)OC)c(NC(=O)C2CC(=O)NN2Cc2ccccc2)s1 (stereo not given)	-	99	-	-	-
COc1ccc(C(O)P(=O)(OCC(C)C)OCC(C)C)c(OC)c1 (stereo not given)	-	65	-	-	-
CCOc1cccc(CNn2cnnc2)c1OCc1ccccc1Cl	-	-	-	-	-
COc1cc(CNC2CCCCCC2)cc(OC)c1O	-	-	-	-	-
CC1(C)Cc2c(C#N)c(SCCO)nc(N3CCOCC3)c2CO1	-	.	-	.	-
OCCNCCCCOc1ccc(OCc2ccccc2)cc1	-	100.0	-	-	-
CCOc1ccc(-c2nc(CSCC(=O)NCC3CCCO3)c(C)o2)cc1 (stereo not given)	-	.	-	.	-57
Cc1cc(C)nc(SCc2cn3c(C)cccc3n2)n1	-	.	-	.	-
CC12CC(NC(=O)N1c1ccc(C(=O)N3CCN(c4ccccn4)CC3)cc1)c1ccccc1O2 (stereo not given)	.	-	.	-	.
CCN(CC)C(=O)Cn1cc(C(=O)C(=O)N2CC=C(c3ccccc3)CC2)c2ccccc21	.	-	.	-	.
Oc1[nH]c2ccc(Br)cc2c1N=Nc1ccc(C(F)(F)F)cn1	-	-	74.6	-	-
COc1ccc(C2N(c3ccc(Cl)cc3)N=C(C(C)=O)N(C)N2C(C)=O)cc1 (stereo not given)	-	57.5	-	-	-
O=C(COc1ccc2c(-c3ccccc3)cc(=O)oc2c1)Nc1cccnc1	-	.	-	.	-
COCCn1c(=O)[nH]c2cc(C(=O)N3CCN(c4cccc(Cl)c4)CC3)ccc2c1=O	53	.	-	.	-
SMILES	HSF1 activator	Lmaj promast	T cruzi inh	Hsp70 act	HSF1 inhib
Cc1cc(C(=O)COC(=O)c2ccc3c(c2)OCO3)c(C)n1Cc1cccs1	-	-	-	-	-
O=c1c(Cc2ccccc2)c(O)ccn1Cc1ccc2c(c1)OCO2	-	-	-	-	-
Cc1ccccc1C(=O)Nc1ccc(-c2nc3ccc(C(=O)c4ccccc4)cc3[nH]2)cc1	-	98	-	-	-
CN(C)c1ccc(/C=N/NC(=O)C2COc3ccccc3O2)o1 (stereo not given)	-	-	-	-	-78.0
CCc1nc2c(oc3ccccc32)c(=O)[nH]1	-	-	-	-	-
COC(=O)C(C)N(C(=O)c1ccc(Cl)cc1)c1c(C)cccc1C (stereo not given)	-	87.2	-	-	-
CC(OC(=O)CCCCCN=C1NS(=O)(=O)c2ccccc21)C(=O)Nc1cc(Cl)cc(Cl)c1 (stereo not given)	-	-	-	-	-
COC(=O)c1ccc(-c2ccco2)n1Cc1ccccc1Cl	-	-	-	-	-
CC1=NN(c2ccc(C)c(C)c2)C(=O)/C1=C\C=C\c1ccc([N+](=O)[O-])o1	.	98	-	-	.
CN1C(=O)Cc2cc(S(=O)(=O)N3CCN(c4cccc(C(F)(F)F)c4)CC3)ccc21	-	.	-	.	-
CN(C)c1nc(N/N=C/c2ccccc2O)nc(Nc2ccc(F)cc2)n1	-	84	-	-	-
O=C(c1cncc(Br)c1)N1CCN(S(=O)(=O)c2ccc(Cl)cc2)CC1	-	.	-	.	-
O=C(NNC(=S)Nc1ccccc1)c1cc(-c2cccnc2)nc2ccccc12	-	-	-	-	-
COc1cc2[nH]c(=S)nc(NCc3ccccn3)c2cc1OC	.	-	.	-	.
CC1C/C(=N\NC(=S)NC(C)C)CC(C)(C)C1 (stereo not given)	-	100.3	-	-	-
Cc1cc(N=NC(=O)c2ccccc2)ccc1O	-	86	-	-	-
CCN(C(=O)c1cc2c(=O)[nH]c3ccc(C)cc3c2s1)c1ccc(OC)cc1	-	.	-	.	-
O=C(NNc1c2ccccc2nc2ccccc12)c1ccc(O)cc1O	-	99	-	-	-
Cc1ccc(COc2ccc(/C=N/NC(=O)c3ccc(CN4CCOCC4)cc3)cc2)cc1	-	-	-	-	-
COc1ccc(/C=C/C2=CCN(Cc3ccc(OC)cc3)CC2)cc1	-	91.0	58.0	-	-
S=C(NCCN1CCOCC1)Nc1ccc(Cl)cc1Cl	-	96	-	-	-
Cc1ccc(NC(=O)CNC(=O)c2cccs2)cc1S(=O)(=O)Nc1ccc(Cl)cc1	-	57	-	-	-
Cc1ccc(OCCC(=O)OCC(=O)Nc2ccc(F)cc2)cc1	-	.	-	.	-
C=CC[n+]1c(-c2ccc(C)cc2)csc1Nc1c(C)n(C)n(-c2ccccc2)c1=O	-	-	65.5	-	-
CC(=O)Nc1ccc(S(=O)(=O)NNc2ccc([N+](=O)[O-])cc2)cc1	-	.	-	.	-
SMILES	HSF1 activator	Lmaj promast	T cruzi inh	Hsp70 act	HSF1 inhib
CCN(CCNC(=O)C1CCN(Cc2nc(-c3cccc(Cl)c3)oc2C)CC1)c1ccccc1	-	-	?	-	-
CCCCCCCCCCCCCCCC(O)C(N)CO (stereo not given)	-	100	-	-	-
Cc1ccc2[nH]c(=O)c(CN(CC3CCCO3)C(=S)NCc3ccco3)cc2c1 (stereo not given)	-	57	-	-	-
CC1Oc2ccccc2N(Cc2ccc(F)cc2)C1=O (stereo not given)	-	.	-	.	-
CC(=O)Nc1ccc2nc(-c3ccccn3)[nH]c2c1	-	-	-	-	-
Cc1c(Cl)c(C(=O)NNC(=S)Nc2ccc(F)cc2)nn1C	58.9	-	-	-	-
Cc1cc(=O)oc2cc(OCC(O)Cn3ccnc3)ccc12 (stereo not given)	-	.	-	.	-
O=C(NCCCN1CCOCC1)c1ccc(Cl)c([N+](=O)[O-])c1	-	.	-	.	-
O=C(Nc1nnc(-c2cccnc2)s1)c1cccs1	-	.	-	.	-
